Measured values taken from ChEMBL document CHEMBL2417431, “Synthesis and evaluation of hetero- and homodimers of ribosome-targeting antibiotics: antimicrobial activity, in vitro inhibition of translation, and drug resistance” (J Med Chem, 2013).
Converted amounts (≈) assume the structure as drawn.

How the values were obtained:
Staphylococcus aureus [1] = test: Antibacterial activity against Staphylococcus aureus expressing NorA by double-dilution technique; format: functional
Summary of the method: (§1)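 Double-dilution series of each compound against each strain, reported as MIC. Runs done in duplicate or triplicate.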

[2] = tested on: Mycolicibacterium smegmatis; test: Antibacterial activity against Mycobacterium smegmatis str. MC2 155 by double-dilution technique; format: functional
Bacillus anthracis = test: Antibacterial activity against Bacillus anthracis 34F2 Sterne by double-dilution technique; format: functional; summary of the method: as §1
Haemophilus influenzae = test: Antibacterial activity against Haemophilus influenzae ATCC 51907 by double-dilution technique; format: functional
Summary of the method: (§2)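 MIC measured against each bacterial strain using a double-dilution series of each compound. Every determination was run in duplicate or triplicate.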

Staphylococcus aureus [3] = test: Antibacterial activity against Staphylococcus aureus ATCC 29213 by double-dilution technique; format: functional; summary of the method: as §1
[4] = tested on: Staphylococcus epidermidis; test: Antibacterial activity against biofilm negative Staphylococcus epidermidis ATCC 12228 by double-dilution technique; format: functional; summary of the method: as §2
Escherichia coli [5] = test: Antibacterial activity against Escherichia coli MC1061 by double-dilution technique; format: functional; summary of the method: as §1
Bacillus subtilis [6] = test: Antibacterial activity against Bacillus subtilis 168 harboring AAC(6')/APH(2'')-pRB374 by double-dilution technique; format: functional
Bacillus subtilis [7] = test: Antibacterial activity against Bacillus subtilis 168 by double-dilution technique; format: functional; summary of the method: as §1
Escherichia coli [8] = test: Inhibition of protein synthesis in Escherichia coli S30 extracts after 90 mins by coupled transcription/translation assay; format: functional; settings: 1.5 h
Summary of the method: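 E. coli extract coupled transcription/translation with luciferase reporter. Reactions with varying compound concentrations ran 90 min at 37 °C, were chilled on ice, then diluted in Tris-phosphate pH 7.8 buffer containing DTT, glycerol, Triton X-100 and BSA. Luminescence was read immediately after adding luciferase reagent. IC50 came from concentration-response fits of at least two independent experiments.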

Listeria monocytogenes = test: Antibacterial activity against Listeria monocytogenes ATCC 19115 by double-dilution technique; format: functional; summary of the method: as §1
Bacillus cereus = test: Antibacterial activity against Bacillus cereus ATCC 11778 by double-dilution technique; format: functional; summary of the method: as §2
Streptococcus pyogenes = test: Antibacterial activity against Streptococcus pyogenes Serotype M12 MGAS9429 by double-dilution technique; format: functional; summary of the method: as §2
[9] = Drug metabolism assessed as aminoglycoside 2'-N-acetyltransferase Ic (unknown origin)-mediated conversion at 100 uM by micro plate reader analysis relative to tobramycin; format: ADME
Summary of the method: (§3)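 Ellman assay: CoASH release coupled to DTNB (2 mM), read at 412 nm every 30 s for 1 h at 25 °C. Compound at 100 μM. Conditions by enzyme: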

[10] = Drug metabolism assessed as aminoglycoside 3-N-acetyltransferase AAC(3)-IV (unknown origin)-mediated conversion at 100 uM by micro plate reader analysis relative to tobramycin; format: ADME; summary of the method: as §3
[11] = Drug metabolism assessed as enhanced intracellular survival protein (unknown origin)-mediated conversion at 100 uM by micro plate reader analysis relative to tobramycin; format: ADME; summary of the method: as §3

| SMILES | MIC (Staphylococcus aureus [1]) [µg/mL] | MIC [2] [µg/mL] | MIC (Bacillus anthracis) [µg/mL] | MIC (Haemophilus influenzae) [µg/mL] | MIC (Staphylococcus aureus [3]) [µg/mL] | MIC [4] [µg/mL] | MIC (Escherichia coli [5]) [µg/mL] | MIC (Bacillus subtilis [6]) [µg/mL] | MIC (Bacillus subtilis [7]) [µg/mL] | IC50 (Escherichia coli [8]) [µM] | MIC (Listeria monocytogenes) [µg/mL] | MIC (Bacillus cereus) [µg/mL] | MIC (Streptococcus pyogenes) [µg/mL] | fold change (FC) [9] | fold change (FC) [10] | fold change (FC) [11] |
| --- | --- | --- | --- | --- | --- | --- | --- | --- | --- | --- | --- | --- | --- | --- | --- | --- |
| CCC[C@@H]1C[C@@H](C(=O)N[C@H]([C@H]2O[C@H](SC)[C@H](O)[C@@H](O)[C@H]2O)[C@@H](C)SCCOCCSSCCOCCS[C@H](C)[C@H](NC(=O)[C@@H]2C[C@@H](CCC)CN2C)[C@H]2O[C@H](SC)[C@H](O)[C@@H](O)[C@H]2O)N(C)C1 | 0.6 (≈ 0.571 µM) | 18.8 (≈ 17.9 µM) | 2.3 (≈ 2.19 µM) | 37.5 (≈ 35.7 µM) | 0.6 (≈ 0.571 µM) | 1 (≈ 0.951 µM) | 9.4 (≈ 8.94 µM) | > 150 | 2.3 (≈ 2.19 µM) | 6.1 | 4.7 (≈ 4.47 µM) | 2.3 (≈ 2.19 µM) | > 128 | – | – | – |
| O=C(CSCCOCCS)N[C@H](CO)[C@H](O)c1ccc([N+](=O)[O-])cc1 | > 150 | > 150 | 150 (≈ 384 µM) | > 150 | > 150 | > 128 | 37.5 (≈ 96 µM) | > 150 | > 150 | 48.7 | > 150 | 150 (≈ 384 µM) | 128 (≈ 328 µM) | – | – | – |
| CCC[C@@H]1C[C@@H](C(=O)N[C@H]([C@H]2O[C@H](SC)[C@H](O)[C@@H](O)[C@H]2O)[C@@H](C)SCCOCCS)N(C)C1 | 1.2 (≈ 2.28 µM) | 75 (≈ 142 µM) | 2.3 (≈ 4.37 µM) | 75 (≈ 142 µM) | 4.7 (≈ 8.92 µM) | 4 (≈ 7.59 µM) | 37.5 (≈ 71.2 µM) | > 150 | 9.4 (≈ 17.8 µM) | > 100 | 37.5 (≈ 71.2 µM) | 9.4 (≈ 17.8 µM) | 2 (≈ 3.8 µM) | – | – | – |
| NC[C@H]1O[C@H](O[C@H]2[C@H](O)[C@@H](O[C@@H]3O[C@H](CSCCOCCS)[C@@H](O)[C@H](N)[C@H]3O)[C@H](N)C[C@@H]2N)[C@H](N)C[C@@H]1O | 18.8 (≈ 32 µM) | 2.3 (≈ 3.91 µM) | 37.5 (≈ 63.8 µM) | 37.5 (≈ 63.8 µM) | 75 (≈ 128 µM) | 16 (≈ 27.2 µM) | 18.8 (≈ 32 µM) | 75 (≈ 128 µM) | 2.3 (≈ 3.91 µM) | 0.43 | 18.8 (≈ 32 µM) | 150 (≈ 255 µM) | 128 (≈ 218 µM) | – | – | – |
| CCC[C@@H]1C[C@@H](C(=O)NC([C@H]2O[C@H](SC)[C@H](O)[C@@H](O)[C@H]2O)[C@@H](C)SCCOCCSSCCOCCSC[C@H]2O[C@@H](O[C@@H]3[C@@H](O)[C@H](O[C@H]4O[C@H](CN)[C@@H](O)C[C@H]4N)[C@@H](N)C[C@H]3N)C(O)[C@@H](N)[C@@H]2O)N(C)C1 (single isomer, unassigned) | 4.7 (≈ 4.22 µM) | 4.7 (≈ 4.22 µM) | 2.3 (≈ 2.07 µM) | 75 (≈ 67.4 µM) | 2.3 (≈ 2.07 µM) | 2 (≈ 1.8 µM) | 4.7 (≈ 4.22 µM) | 150 (≈ 135 µM) | 1.2 (≈ 1.08 µM) | 0.98 | 18.8 (≈ 16.9 µM) | 9.4 (≈ 8.45 µM) | 64 (≈ 57.5 µM) | 1.6 | 1.4 | 2.6 |
| O=C(N[C@H](CO)[C@H](O)c1ccc([N+](=O)[O-])cc1)C(Cl)Cl [CHLORAMPHENICOL] | 4.7 (≈ 14.5 µM) | 18.8 (≈ 58.2 µM) | 4.7 (≈ 14.5 µM) | 0.6 (≈ 1.86 µM) | 9.4 (≈ 29.1 µM) | 8 (≈ 24.8 µM) | < 0.3 | 1.2 (≈ 3.71 µM) | 2.3 (≈ 7.12 µM) | 6.4 | 9.4 (≈ 29.1 µM) | 4.7 (≈ 14.5 µM) | 4 (≈ 12.4 µM) | – | – | – |
| CCC[C@@H]1C[C@@H](C(=O)N[C@@H]([C@H]2O[C@H](SC)[C@H](O)[C@@H](O)[C@H]2O)[C@H](C)Cl)N(C)C1 [CLINDAMYCIN] | – | 9.4 (≈ 22.1 µM) | < 0.3 | 4.7 (≈ 11.1 µM) | – | 1 (≈ 2.35 µM) | 2.3 (≈ 5.41 µM) | > 150 | – | 18.1 | 4.7 (≈ 11.1 µM) | – | 1 (≈ 2.35 µM) | – | – | – |
| NC[C@H]1O[C@H](O[C@H]2[C@H](O)[C@@H](O[C@H]3O[C@H](CO)[C@@H](O)[C@H](N)[C@H]3O)[C@H](N)C[C@@H]2N)[C@H](N)C[C@@H]1O [TOBRAMYCIN] | 9.4 (≈ 20.1 µM) | 0.6 (≈ 1.28 µM) | 9.4 (≈ 20.1 µM) | 18.8 (≈ 40.2 µM) | 37.5 (≈ 80.2 µM) | 0.3 (≈ 0.642 µM) | 9.4 (≈ 20.1 µM) | 9.4 (≈ 20.1 µM) | 2.3 (≈ 4.92 µM) | 0.015 | 18.8 (≈ 40.2 µM) | 75 (≈ 160 µM) | 64 (≈ 137 µM) | – | – | – |
